# Measurements pooled from the literature.
# Lines come from different studies, so protocols differ.
# Target: STE20/SPS1-related proline-alanine-rich protein kinase (STK39, Homo sapiens, UniProt Q9UEW8)
Compound,assay,setting,measurement,value
O=C1Nc2ccc(Cl)cc2C1=Cc1cc(Cl)c(O)c(Cl)c1,cell-free assay,0.5 µM,remaining signal,97%
CS(=O)(=O)N1CCCC(NC(=O)[C@H](CCC2CCCCC2)NC(=O)c2ccc(CNc3ncnc4c3nnn4-c3ccccc3)cc2)C1 (stereo partly drawn),"cell-free assay, competition with immobilised ligand",0.1 µM,remaining binding,100%
CC(C)(C)c1nc2c(s1)c1nc(N)ncc1c1ccc(NS(=O)(=O)c3c(F)cccc3F)c(F)c12,"enzyme activity, inhibitor, radiometric",1 µM,remaining activity,92%
Cn1cncc1C1=CN(c2ncnc3[nH]cnc23)CCS1,"enzyme activity, inhibitor, radiometric",2 µM,inhibition,87.3%
O=C1NC(=O)c2cc(Nc3ccc(F)cc3)c(Nc3ccc(F)cc3)cc21,cell-free assay,0.5 µM,remaining signal,89.2%
Cn1cnc(Br)c1C1=CN(c2ncnc3[nH]cnc23)CCS1,"enzyme activity, inhibitor, radiometric",2 µM,inhibition,86.6%
Nc1ncnc2occ(-c3ccc(NC(=O)Nc4cc(C(F)(F)F)ccc4F)cc3)c12,"cell-free assay, inhibitor",20 µM,remaining signal,19%
Cc1ccc(C(=O)Nc2ccc(CN3CCN(C)CC3)c(C(F)(F)F)c2)cc1C#Cc1cnc2cccnn12,"enzyme activity, inhibitor",23.5 nM,remaining activity,85%
Cc1cc(-n2nc(Cc3cc(F)cc(C(F)(F)F)c3)nc2C)ccc1C(N)=O,"cell-free assay, competition with immobilised ligand",1 µM,remaining binding,100%
N#CCCc1ccc2c(c1)-c1[nH]c3ccc([N+](=O)[O-])cc3c1CC(=O)N2,cell-free assay,0.5 µM,remaining signal,96.4%
O=C(Nc1cnn(-c2csc(C(=O)NC3COC3)c2)c1)Nc1c(F)cccc1Cl,"enzyme activity, inhibitor",5 µM,remaining activity,82.3%
O=C(Nc1ccc(Oc2ccc(F)cc2)cc1)N1CCc2ncccc2[C@H]1c1ccc(F)cc1,"cell-free assay, competition with immobilised ligand",1 µM,remaining binding,82%
